Test results: ChEMBL document CHEMBL4052818, “Design, Synthesis, and Biological Assessment of Biased Allosteric Modulation of the Urotensin II Receptor Using Achiral 1,3,4-Benzotriazepin-2-one Turn Mimics” (J Med Chem, 2017)
Calls of active or inactive are those of the source. The calls are words filed in the database; no cut-off is given here.

Legend:
[1] = molecular target: T1, Urotensin-2 receptor (Homo sapiens) (UniProt Q9UKP6); test: Agonist activity at human urotensin-2 receptor expressed in HEK293 cells assessed as Gq activation at 10^-5 M […] by BRET assay; format: cell-based
T1 sequence (whole entry): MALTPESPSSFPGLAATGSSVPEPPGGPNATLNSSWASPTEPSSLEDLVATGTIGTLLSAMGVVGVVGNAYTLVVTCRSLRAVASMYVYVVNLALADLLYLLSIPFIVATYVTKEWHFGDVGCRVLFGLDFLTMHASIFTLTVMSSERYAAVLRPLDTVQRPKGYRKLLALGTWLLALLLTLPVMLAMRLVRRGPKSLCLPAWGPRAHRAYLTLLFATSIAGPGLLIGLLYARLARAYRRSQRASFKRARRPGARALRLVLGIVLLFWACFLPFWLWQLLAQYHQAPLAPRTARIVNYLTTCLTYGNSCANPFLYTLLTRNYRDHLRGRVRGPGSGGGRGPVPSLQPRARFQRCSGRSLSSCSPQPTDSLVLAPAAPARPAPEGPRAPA
Procedure, shortened: (§1)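 HEK293-UT cells were transfected with a polycistronic BRET biosensor, 2.5 μg for Gq or 0.5 μg for G12, and grown about 40 h. They were then held 2 h in PBS with 0.1% glucose. The analogue (10−5 M) was added alone with coelenterazine 400A. The GFP10/RlucII ratio (515/410 nm) was read over 5 min and normalized to hUII or URP at 10−5 M.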

[2] = molecular target: T2, Urotensin-2 receptor (Rattus norvegicus) (UniProt P49684); test: Agonist activity at urotensin-2 receptor in Sprague-Dawley rat thoracic aorta assessed as induction of aortic ring contraction at 10^-5 M incubated for 15 mins
T2 sequence (whole entry): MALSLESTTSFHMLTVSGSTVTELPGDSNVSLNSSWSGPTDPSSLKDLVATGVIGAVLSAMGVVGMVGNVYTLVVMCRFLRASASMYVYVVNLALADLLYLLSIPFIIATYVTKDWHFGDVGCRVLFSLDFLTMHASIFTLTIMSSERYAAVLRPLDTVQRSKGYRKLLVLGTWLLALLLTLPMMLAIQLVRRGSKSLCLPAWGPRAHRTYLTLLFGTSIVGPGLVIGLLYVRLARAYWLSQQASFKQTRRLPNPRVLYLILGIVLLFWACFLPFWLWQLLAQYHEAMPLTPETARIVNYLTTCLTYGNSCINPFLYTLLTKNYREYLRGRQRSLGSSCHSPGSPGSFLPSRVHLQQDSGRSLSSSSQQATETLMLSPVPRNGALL
Procedure, shortened: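 Endothelium-denuded 4 mm thoracic aortic rings from adult male rats (250–300 g) were held in organ baths of oxygenated Krebs–Henseleit. A 40 mM KCl contraction served as the initial control. Each analogue was added alone at 10−5 M, and the contraction was expressed as % of the KCl response.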

[3] = molecular target: T1, Urotensin-2 receptor (Homo sapiens); test: Allosteric modulation of human urotensin-2 receptor expressed in HEK293 cells assessed as change in human urotensin-2-induced Gq activation by measuring urotensin-2 Emax at 10^-5 M preincubated for 30 mins followed by urotensin-2 addition by BRET assay (reference value: 100 +/- 3%); format: cell-based
[4] = molecular target: T1, Urotensin-2 receptor (Homo sapiens); test: Allosteric modulation of human urotensin-2 receptor expressed in HEK293 cells assessed as change in URP-induced G12 activation by measuring URP Emax at 10^-5 M preincubated for 30 mins followed by URP addition by BRET assay (reference value: 100 +/- 7%); format: cell-based
[5] = molecular target: T2, Urotensin-2 receptor (Rattus norvegicus); test: Allosteric modulation of urotensin-2 receptor in Sprague-Dawley rat thoracic aorta assessed as change in URP-mediated aortic ring contraction by measuring URP Emax at 10^-5M preincubated for 15 mins followed by URP addition relative to KCl (reference value: 118 +/- 2%)
[6] = molecular target: T1, Urotensin-2 receptor (Homo sapiens); test: Allosteric modulation of human urotensin-2 receptor expressed in HEK293 cells assessed as change in human urotensin-2-induced G12 activation by measuring urotensin-2 Emax at 10^-5 M preincubated for 30 mins followed by urotensin-2 addition by BRET assay (reference value: 100 +/- 6%); format: cell-based
[7] = molecular target: T2, Urotensin-2 receptor (Rattus norvegicus); test: Allosteric modulation of urotensin-2 receptor in Sprague-Dawley rat thoracic aorta assessed as change in human urotensin-2-mediated aortic ring contraction by measuring urotensin-2 Emax at 10^-5M preincubated for 15 mins followed by urotensin-2 addition relative to KCl (reference value: 103 +/- 2%)
[8] = molecular target: T1, Urotensin-2 receptor (Homo sapiens); test: Agonist activity at human urotensin-2 receptor expressed in HEK293 cells assessed as G12 activation at 10^-5 M […] by BRET assay; format: cell-based; procedure, shortened: as §1
[9] = molecular target: T1, Urotensin-2 receptor (Homo sapiens); test: Allosteric modulation of human urotensin-2 receptor expressed in HEK293 cells assessed as change in URP-induced Gq activation by measuring URP Emax at 10^-5 M preincubated for 30 mins followed by URP addition by BRET assay (reference value: 100 +/- 3%); format: cell-based
[10] = molecular target: T2, Urotensin-2 receptor (Rattus norvegicus); test: Allosteric modulation of urotensin-2 receptor in Sprague-Dawley rat thoracic aorta assessed as change in human urotensin-2-mediated aortic ring contraction by measuring urotensin-2 Emax at 1 uM preincubated for 15 mins followed by urotensin-2 addition relative to KCl (reference value: 103 +/- 2%)
[11] = molecular target: T2, Urotensin-2 receptor (Rattus norvegicus); test: Allosteric modulation of urotensin-2 receptor in Sprague-Dawley rat thoracic aorta assessed as change in URP-mediated aortic ring contraction by measuring URP Emax at 1 uM preincubated for 15 mins followed by URP addition relative to KCl (reference value: 118 +/- 2%)

| SMILES | Activity [1] | Activity [2] | Emax [3] | Emax [4] | Emax [5] | Emax [6] | Emax [7] | Activity [8] | Emax [9] | Emax [10] | Emax [11] |
| --- | --- | --- | --- | --- | --- | --- | --- | --- | --- | --- | --- |
| COc1ccc(/C=C/C2=NN(CCCCN)C(=O)N(Cc3ccc(-c4ccccc4)cc3)c3ccccc32)cc1 | inactive | < 8% | 80% | 106% | 284% | 96% | 83% | inactive | 83% |  |  |
| NCCCN1N=C(CCc2ccc(O)cc2)c2ccccc2N(Cc2ccc(-c3ccccc3)cc2)C1=O |  | < 8% |  |  | 90% |  | 95% |  |  |  |  |
| COc1ccc(CCC2=NN(CCCN)C(=O)N(Cc3ccc(-c4ccccc4)cc3)c3ccccc32)cc1 |  | < 8% |  |  | 47% |  | 59% |  |  |  |  |
| COc1ccc(/C=C/C2=NN(CCCN)C(=O)N(Cc3ccc(-c4ccccc4)cc3)c3ccccc32)cc1 |  | < 8% |  |  | 194% |  | 106% |  |  |  |  |
| NCCCN1N=C(/C=C/c2ccc(O)cc2)c2ccccc2N(Cc2ccc3ccccc3c2)C1=O |  | < 8% |  |  | 111% |  | 59% |  |  |  |  |
| NCCCCN1N=C(CCc2ccc(O)cc2)c2ccccc2N(Cc2ccc(-c3ccccc3)cc2)C1=O |  | < 8% |  |  | 86% |  | 118% |  |  |  |  |
| CC(C)[C@H](NC(=O)[C@@H]1CSSC[C@H](NC(=O)[C@H](C)N)C(=O)N[C@@H](Cc2ccccc2)C(=O)N[C@@H](Cc2ccc(-c3ccccc3)cc2)C(=O)N[C@@H](CCCCN)C(=O)N[C@@H](Cc2ccc(O)cc2)C(=O)N1)C(=O)O |  |  |  |  |  |  |  |  |  | 61% | 102% |
| NCCCCN1N=C(/C=C/c2ccc(O)cc2)c2ccccc2N(Cc2ccc(-c3ccccc3)cc2)C1=O | inactive | < 8% | 92% | 72% | 118% | 103% | 48% | inactive | 92% |  |  |
| NCCCCN1N=C(/C=C/c2ccc(O)cc2)c2ccccc2N(Cc2ccc3ccccc3c2)C1=O |  | < 8% |  |  | 114% |  | 55% |  |  |  |  |
| COc1ccc(/C=C/C2=NN(CCCCN)C(=O)N(Cc3ccc4ccccc4c3)c3ccccc32)cc1 |  | < 8% |  |  | 110% |  | 108% |  |  |  |  |
| NCCCCN1N=C(CCc2nc3ccccc3s2)c2ccccc2N(Cc2cccc3ccccc23)C1=O |  | < 8% |  |  | 124% |  | 100% |  |  |  |  |
| NCCCN1N=C(/C=C/c2ccc(O)cc2)c2ccccc2N(Cc2ccc(-c3ccccc3)cc2)C1=O |  | < 8% |  |  | 115% |  | 51% |  |  |  |  |
| NCCCN1N=C(CCc2ccc(O)cc2)c2ccccc2N(Cc2ccc3ccccc3c2)C1=O |  | < 8% |  |  | 96% |  | 107% |  |  |  |  |
| CNCCCCN1N=C(CCc2nc3ccccc3s2)c2ccccc2N(Cc2ccc(-c3ccccc3)cc2)C1=O |  | < 8% |  |  | 91% |  | 90% |  |  |  |  |
| NCCCCN1N=C(CCc2nc3ccccc3s2)c2ccccc2N(Cc2ccc(-c3ccccc3)cc2)C1=O |  | < 8% |  |  | 112% |  | 68% |  |  |  |  |
| NCCCCN1N=C(CCc2ccc(O)cc2)c2ccccc2N(Cc2ccc3ccccc3c2)C1=O | inactive | < 8% | 83% | 90% | 75% | 98% | 98% | inactive | 78% |  |  |
| CNCCCN1N=C(CCc2nc3ccccc3s2)c2ccccc2N(Cc2ccc(-c3ccccc3)cc2)C1=O |  | < 8% |  |  | 110% |  | 76% |  |  |  |  |
| COc1ccc(CCC2=NN(CCCCN)C(=O)N(Cc3ccc4ccccc4c3)c3ccccc32)cc1 |  | < 8% |  |  | 72% |  | 55% |  |  |  |  |
| CNCCCCN1N=C(CCc2nc3ccccc3s2)c2ccccc2N(Cc2ccc3ccccc3c2)C1=O |  | < 8% |  |  | 114% |  | 87% |  |  |  |  |
| NCCCN1N=C(CCc2nc3ccccc3s2)c2ccccc2N(Cc2ccc3ccccc3c2)C1=O | inactive | < 8% | 87% | 115% | 117% | 96% | 45% | inactive | 82% |  |  |
| CNCCCCN1N=C(CCc2nc3ccccc3s2)c2ccccc2N(Cc2cccc3ccccc23)C1=O |  | < 8% |  |  | 99% |  | 99% |  |  |  |  |
| NCCCN1N=C(CCc2nc3ccccc3s2)c2ccccc2N(Cc2ccc(-c3ccccc3)cc2)C1=O |  | < 8% |  |  | 99% |  | 75% |  |  |  |  |
| COc1ccc(CCC2=NN(CCCN)C(=O)N(Cc3ccc4ccccc4c3)c3ccccc32)cc1 |  | < 8% |  |  | 41% |  | 55% |  |  |  |  |
| COc1ccc(/C=C/C2=NN(CCCN)C(=O)N(Cc3ccc4ccccc4c3)c3ccccc32)cc1 |  | < 8% |  |  | 120% |  | 76% |  |  |  |  |
| COc1ccc(CCC2=NN(CCCCN)C(=O)N(Cc3ccc(-c4ccccc4)cc3)c3ccccc32)cc1 |  | < 8% |  |  | 84% |  | 82% |  |  |  |  |
| NCCCCN1N=C(CCc2nc3ccccc3s2)c2ccccc2N(Cc2ccc3ccccc3c2)C1=O |  | < 8% |  |  | 111% |  | 73% |  |  |  |  |
| NCCCN1N=C(CCc2nc3ccccc3s2)c2ccccc2N(Cc2cccc3ccccc23)C1=O |  | < 8% |  |  | 101% |  | 100% |  |  |  |  |
